pIC50: −log10 of the molar value. Converted amounts (≈) assume the structure as drawn. The source made the active and inactive calls. The calls are words filed in the database; no cut-off is given here.
What was measured:
physchem [1] = conditions: PBS, pH 7.4
Pseudomonas aeruginosa = test: Antibacterial activity against Pseudomonas aeruginosa ATCC 27853 by broth microdilution assay; type: functional
Method in brief: (§1)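 Broth microdilution run essentially per an earlier report. MIC taken as the lowest concentration with no visible growth. Replicates typically agreed within one 2-fold dilution. The median MIC is reported, with a range where the median fell between two tested concentrations.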

Klebsiella pneumoniae = test: Antibacterial activity against Klebsiella pneumoniae 700603 by broth microdilution assay; type: functional
Method in brief: as §1

Acinetobacter baumannii = test: Antibacterial activity against Acinetobacter baumannii ATCC 19606 by broth microdilution assay; type: functional; conditions: ATCC 19606 = CIP 70.34 = JCM 6841
Method in brief: as §1

Staphylococcus aureus = test: Antibacterial activity against methicillin-resistant Staphylococcus aureus ATCC […] by broth microdilution assay; type: functional
Candida albicans = test: Antifungal activity against Candida albicans ATCC 90028 by broth microdilution assay; type: functional
Method in brief: as §1

[2] = test system: Trypanosoma brucei brucei; test: Antiparasitic activity against bloodstream form of Trypanosoma brucei brucei strain 427 after 48 hrs by resazurin dye-based assay; type: functional, organism-based; conditions: for pIC50 / IC50: strain 427, 48 h; for pIC50: read-out: IC50; for IC50: read-out: pIC50 (converted)
HepG2 = test: Cytotoxicity against human HepG2 cells after 24 hrs by resazurin dye-based fluorescence assay; type: cell-based; conditions: hepg2, 24 h
Method in brief: (§2)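 HEK293 (3000/well) and HepG2 (5000/well) were grown 24 h in DMEM with 10% FBS at 37 °C, 5% CO2. Cells were then exposed 24 h to a dilution series up to 100 µM (0.5% DMSO). 5 µM resazurin was added for 2 h, read at ex 560/em 590. 1% Triton X-100 served as lysis control. CC50 was derived from the curves.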

physchem [3] = conditions: water
[4] = test system: Mycobacterium tuberculosis; test: Antibacterial activity against non-replicating Mycobacterium tuberculosis H37Rv assessed as inhibition of bacterial growth at 0.06 to 16 ug/ml after 5 days under hypoxic condition by resazurin dye-based fluorescence assay relative to control; type: functional; conditions: at 0.06 to 16 µg/mL
Cryptococcus neoformans = test: Antifungal activity against Cryptococcus neoformans H99 ATCC […] broth microdilution assay; type: functional; conditions: var. grubii H99 ATCC 208821
Method in brief: as §1

HEK293 = test: Cytotoxicity against HEK293 cells after 24 hrs by resazurin dye-based fluorescence assay; type: cell-based; conditions: human, hek293, 24 h
Method in brief: as §2

Giardia intestinalis [5] = test: Antiparasitic activity against Giardia lamblia WB trophozoites after 24 to 48 hrs by CellTiter-Glo luminescent cell viability assay; conditions: Giardia duodenalis; for IC50: read-out: pIC50 (converted)
[6] = test system: Mycobacterium tuberculosis; test: Antibacterial activity against Mycobacterium tuberculosis H37Rv after 5 days under normoxic condition by resazurin dye-based fluorescence assay; type: functional, organism-based
Method in brief: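 H37Rv grown in 7H9/ADC/glycerol/Tyloxapol to mid-exponential phase, diluted to OD600 0.001 (~2 x 10^4 CFU/mL) in 7H9S with serially diluted compound. Incubated 5 days at 37 °C, then resazurin and Tween-80 added. Fluorescence (ex 530/em 590 nm) read after 24 h, normalised to no-drug and no-bacteria wells.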

Escherichia coli = test: Antibacterial activity against Escherichia coli ATCC 25922 by broth microdilution assay; type: functional
Method in brief: as §1

[7] = test system: Mycobacterium tuberculosis; test: Antibacterial activity against non-replicating Mycobacterium tuberculosis H37Rv after 5 days under hypoxic condition by resazurin dye-based fluorescence assay; type: functional; conditions: 120 h
Method in brief: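 Same H37Rv inoculum (OD600 0.001, ~2 x 10^4 CFU/mL) in 7H9S with serially diluted compound. Plates held 5 days at 0.1% oxygen, then resazurin plus Tween-80 added.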

[8] = buffer, 24 h, 200 µM
Entamoeba histolytica [9] = test: Antiparasitic activity against Entamoeba histolytica HM-1:IMSS trophozoites after 24 to 48 hrs by CellTiter-Glo luminescent cell viability assay; type: functional, organism-based; conditions: for pIC50: read-out: IC50; for IC50: read-out: pIC50 (converted)
Method in brief: (§3)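 Axenic trophozoites were kept in TYI-S-33 with penicillin (100 U/mL) and streptomycin (100 µg/mL) and harvested in log phase. 5000 parasites per well were exposed to a final 8-point two-fold series of 0.39–50 µM, from 10 mM DMSO stocks. Plates were incubated 24–48 h at 37 °C under anaerobic conditions. ATP luminescence viability was read in triplicate. Percent inhibition is given at the highest concentration tested.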

[10] = buffer, pH 7.4, 24 h, 200 µM
Entamoeba histolytica [11] = test: Antiparasitic activity against Entamoeba histolytica HM-1:IMSS trophozoites assessed as inhibition of parasitic growth at 50 uM after 24 to 48 hrs by CellTiter-Glo luminescent cell viability assay relative to control; type: functional; conditions: read-out: GI
Method in brief: as §3

Giardia intestinalis [12] = test: Antiparasitic activity against Giardia lamblia WB trophozoites after 24 to 48 hrs by CellTiter-Glo luminescent cell viability assay; conditions: Giardia duodenalis
Giardia intestinalis [13] = test: Antiparasitic activity against Giardia lamblia WB trophozoites assessed as inhibition of parasitic growth at 50 uM after 24 to 48 hrs by CellTiter-Glo luminescent cell viability assay relative to control; type: functional; conditions: Giardia duodenalis, read-out: GI
Method in brief: as §3

[14] = test system: Trypanosoma brucei brucei; test: Antiparasitic activity against bloodstream form of Trypanosoma brucei brucei strain 427 assessed as inhibition of parasitic growth at 40 uM after 48 hrs by resazurin dye-based assay relative to control; type: functional; conditions: strain 427, 48 h, read-out: GI
[15] = test system: Mycobacterium tuberculosis; test: Antibacterial activity against non-replicating Mycobacterium tuberculosis H37Rv assessed as inhibition of bacterial growth at 0.125 to 8 ug/ml after 5 days under hypoxic condition by resazurin dye-based fluorescence assay relative to control; type: functional

Compound | solubility kinetic at 24 h, 200 µM (physchem [1]) [µM] | pIC50 [2] | IC50 [2] [µM] | solubility kinetic at 24 h, 200 µM (physchem [3]) [µM] | pIC50 (Giardia intestinalis [5]) | IC50 (Giardia intestinalis [5]) [µM] | MIC [6] [µg/mL] | MIC [7] [µg/mL] | log(Kinetic_solubility) [8] | pIC50 (Entamoeba histolytica [9]) | IC50 (Entamoeba histolytica [9]) [µM] | log(Kinetic_solubility) [10] | other results
O=c1c2nc([N+](=O)[O-])cn2ccn1Cc1cccc(C(F)(F)F)c1 | < 5 | 5.28 | 5.01 | < 5 | 5.15 | 7.94 | 0.06 (≈ 0.177 µM) | – | – | – | – | – | MIC (Pseudomonas aeruginosa): > 32 µg/mL; MIC (Klebsiella pneumoniae): > 32 µg/mL; MIC (Acinetobacter baumannii): > 32 µg/mL; MIC (Staphylococcus aureus): > 32 µg/mL; MIC (Candida albicans): > 32 µg/mL; CC50 (HepG2): > 100 µM; growth inhibition (GI) [4]: 70 - 90%; MIC (Cryptococcus neoformans): > 32 µg/mL; CC50 (HEK293): > 100 µM; MIC (Escherichia coli): > 32 µg/mL
Cc1ccc(Cn2c(C)c(C)n3cc([N+](=O)[O-])nc3c2=O)cc1 | < 10 | 6.60 | 0.251 | – | 5.28 | 5.01 | 2 (≈ 6.4 µM) | 4 (≈ 12.8 µM) | < -5 | 4.48 | 31.6 | < -5 | –
CC(=O)OCCn1c(C)cn2cc([N+](=O)[O-])nc2c1=O | 100 to 200 (≈ 28 to 56 µg/mL) | 6.19 | 0.631 | 100 to 200 (≈ 28 to 56 µg/mL) | 4.30 | 50.1 | >32 | > 32 | > -4 | – | – | > -4 | inhibition of growth at 50 µM (Entamoeba histolytica [11]): 41%
CC(=O)OCCn1c(-c2ccccc2)cn2cc([N+](=O)[O-])nc2c1=O | > 100 | 6.07 | 0.794 | > 100 | 4.96 | 10 | – | > 32 | > -4 | 4.47 | 31.6 | > -4 | –
CC(=O)OCCOc1nc(C)cn2cc([N+](=O)[O-])nc12 | – | < 4.40 | > 39.8 | – | 4.68 | 20 | – | > 32 | – | – | – | – | inhibition of growth at 50 µM (Entamoeba histolytica [11]): 42%
O=c1c2nccn2ccn1Cc1ccc(F)cc1 | – | – | – | – | – | – | – | – | – | – | – | – | Activity [2]: inactive; Activity (Giardia intestinalis [12]): inactive; Activity (Entamoeba histolytica [9]): inactive
O=c1c2nccn2ccn1Cc1ccccc1 | – | – | – | – | – | – | – | – | – | – | – | – | Activity [2]: inactive; Activity (Giardia intestinalis [12]): inactive; Activity (Entamoeba histolytica [9]): inactive
Cc1cn2cc([N+](=O)[O-])nc2c(OCCO)n1 | – | – | – | – | – | – | – | > 32 | – | < 4.30 | > 50.1 | – | inhibition of growth at 50 µM (Giardia intestinalis [13]): 80%; inhibition of growth at 40 µM [14]: 56%
Cc1cccc(Cn2ccn3cc([N+](=O)[O-])nc3c2=O)c1 | – | 5.27 | 5.01 | – | 5.05 | 10 | 0.06 (≈ 0.211 µM) | – | – | – | – | – | MIC (Pseudomonas aeruginosa): > 32 µg/mL; MIC (Klebsiella pneumoniae): > 32 µg/mL; MIC (Acinetobacter baumannii): > 32 µg/mL; MIC (Staphylococcus aureus): > 32 µg/mL; MIC (Candida albicans): > 32 µg/mL; CC50 (HepG2): > 100 µM; MIC (Cryptococcus neoformans): > 32 µg/mL; CC50 (HEK293): > 100 µM; growth inhibition (GI) [15]: 70 - 90%; MIC (Escherichia coli): > 32 µg/mL
